The target of one data set is T1, Bile acid receptor (Homo sapiens, UniProt Q96RI1).
T1 sequence (Q96RI1 whole entry): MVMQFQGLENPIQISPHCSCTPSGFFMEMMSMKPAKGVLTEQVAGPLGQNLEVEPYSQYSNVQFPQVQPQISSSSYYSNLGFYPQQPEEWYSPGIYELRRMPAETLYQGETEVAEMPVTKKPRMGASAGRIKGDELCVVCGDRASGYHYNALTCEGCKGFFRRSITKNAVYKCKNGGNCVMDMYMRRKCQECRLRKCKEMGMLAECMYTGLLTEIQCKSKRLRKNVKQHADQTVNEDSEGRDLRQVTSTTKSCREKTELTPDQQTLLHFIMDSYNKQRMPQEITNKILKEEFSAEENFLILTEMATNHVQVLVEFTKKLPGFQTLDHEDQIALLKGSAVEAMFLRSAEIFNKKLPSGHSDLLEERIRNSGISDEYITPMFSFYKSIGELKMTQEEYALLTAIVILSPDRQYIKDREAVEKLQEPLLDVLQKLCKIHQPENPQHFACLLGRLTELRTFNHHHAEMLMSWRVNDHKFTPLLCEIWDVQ
As to the kind of experiment: Transactivation of full-length FXR (unknown origin) expressed in HEK293 cells after 18 hrs by dual-glo luciferase reporter gene assay. The data set is classed as cell-based. In general terms: In a reporter assay the amount or activity of a reporter protein is the signal.

The test system of data set [1] is HEK293. As to the kind of experiment: Cytotoxicity against HEK293 cells assessed as effect on renilla luciferase expression at 0.1 to 250 uM after 18 hrs by dual-glo luciferase reporter gene expression. Type of data set: cell-based. The conditions noted are these: human, hek293, 18 h. Summed up:
(§1)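 HEK293 in DMEM with 10% FBS, 37 °C, 5% CO2; calcium phosphate co-transfection in serum-free medium with TK-FXRE-luc reporter (50 ng), Renilla vector (20 ng) and full-length FXR plasmid (30 ng) per well. Compounds added 6 h post-transfection, cells harvested 18 h later; Renilla luminescence (Dual-Glo) monitored as the cell-status control over 0.1–250 μM.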

Data set [2] concerns HEK293. As to the kind of experiment: Effect on renilla luciferase expression in HEK293 cells at 100 uM after 18 hrs by dual-glo luciferase reporter gene assay. To be noted: human, hek293, 18 h. The data set is classed as ADME, cell-based. Summed up: as §1
For data set [3], the target named is T2, Bile acid receptor (Homo sapiens) (UniProt Q96RI1).
T2 sequence (whole entry): T1 sequence (Q96RI1 whole entry)
As to the kind of experiment: Transactivation of full-length FXR (unknown origin) expressed in HEK293 cells at 100 uM after 18 hrs by dual-glo luciferase reporter gene assay relative to CDCA. The data set is classed as cell-based. Put shortly:
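HEK293 cells co-transfected by calcium phosphate with full-length FXR expression plasmid, FXRE-driven firefly luciferase reporter and Renilla normalization vector. Compound added at 100 μM 6 h after transfection; dual luciferase read 18 h later. Firefly normalized to Renilla, expressed as fold activation over untreated cells, then as percent of maximal fold induction by CDCA. At least two separate experiments, triplicate assays.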

pEC50: −log10 of the molar value. Activity calls are given as the source filed them.

Among the data in ChEMBL document CHEMBL4257546, “Discovery of new FXR agonists based on 6-ECDCA binding properties by virtual screening and molecular docking” (Medchemcomm, 2018) are EC50, Activity and Efficacy values, retold here.

What is called pEC50 is the negative decadic logarithm of the EC50, by convention in mol/L. Low values mean a high EC50, high ones a low EC50. With `CN(Cc1ccc(N2CCCCC2)cc1)C(=O)c1n[nH]c(=O)c2ccccc12`, on Bile acid receptor, the pEC50 is 4.84. For the same compound, the Activity entry with HEK293 [1] and in the data set on HEK293 [2] was “Non-Toxic” in each case. The compound further showed an Efficacy in data set [3] of 60.3%.
With `CCOC(=O)CC(c1ccc(F)cc1)C1CCN(C(=O)c2ccc([N+](=O)[O-])o2)CC1` (stereo unspecified), the Activity entry in the data set on HEK293 [2] is “Non-Toxic”. For the same compound, the result in data set [3] was inactive.
`CC(Sc1nnc(C2CCCC2)[nH]1)C(=O)Nc1sccc1C(N)=O` (stereo unspecified): the Activity entry in the data set with HEK293 [2] is recorded as “Non-Toxic”. Further, the outcome in data set [3] was inactive.
The like results for `Cc1ccc([N+](=O)[O-])cc1NCC(=O)Nc1cc(C(F)(F)F)ccc1-n1cncn1` were, in that order, “Non-Toxic” and “inactive”.
For `O=C(COc1ccccc1Cl)NNC(=O)c1cccc(NS(=O)(=O)c2ccc3c(c2)OCCCO3)c1` the same measures were “Non-Toxic” and “inactive”.
The like results for `CCn1c(CNc2ccc(Cl)cc2)nnc1SCC(=O)NNC(=O)c1ccc(Cl)cc1` were, in that order, “Non-Toxic” and “inactive”.
Consider `COC(=O)/C=C/c1ccc(OCC(=O)NC2c3ccccc3-c3ccccc32)c(OC)c1`, for which the Activity entry with HEK293 [2] is recorded as “Non-Toxic”. In addition, in data set [3], the result was inactive.
In the case of `CS(=O)(=O)N1CCC(NC(=O)CC(NC(N)=O)c2ccccc2F)CC1` (stereo unspecified), in the data set with HEK293 [2], the Activity result was “Non-Toxic”. The outcome in data set [3] was inactive.
For `O=C(CN1CC(C(=O)N2CCCCC2)Oc2ccccc21)NC(=O)NCc1ccco1` (stereo unspecified), the Activity entry in the data set with HEK293 [2] is “Non-Toxic”. The outcome in data set [3] was inactive.
The like results for `CC(NS(=O)(=O)c1ccccc1F)C(=O)Cc1nc2ccccc2[nH]1` (stereo unspecified) were, in that order, “Non-Toxic” and “inactive”.
On Bile acid receptor, `COc1cc([N+](=O)[O-])ccc1NC(=O)CNc1ccccc1N1CCCC1=O` gave a pEC50 of 5.36. The Activity entry with HEK293 [1] and in the data set on HEK293 [2] was “Non-Toxic” throughout. The same compound displayed an Efficacy in data set [3] of 120%.
In the case of `Nc1nc(CSc2nnnn2Cc2ccccc2)nc(Nc2ccccc2)n1`, the Activity entry in the data set on HEK293 [2] is “Non-Toxic”. Further, in data set [3], the result was inactive.
Take `CNC(=O)C1CN(CC(=O)Nc2cc(C)c(Cl)cc2OC)c2ccccc2O1` (stereo unspecified): the Activity entry in the data set on HEK293 [2] is “Non-Toxic”. Besides, the outcome in data set [3] was inactive.
For `Cc1cc(CNC(=O)c2ccccc2SC2CCS(=O)(=O)C2)ccc1F` (stereo unspecified) the same measures were “Non-Toxic” and “inactive”.
The like results for `CC1(CSc2cccc(C(=O)NCc3cccs3)c2)NC(=O)NC1=O` (stereo unspecified) were, in that order, “Non-Toxic” and “inactive”.
For `O=C(Nc1ccc(N2CCOCC2)cc1)c1ccccc1SC1CCS(=O)(=O)C1` (stereo unspecified) the same measures were “Non-Toxic” and “inactive”.
As to `NC(=O)CSc1ccccc1NC(=O)Nc1ccc(Cl)c(Cl)c1`, the Activity result in the data set on HEK293 [2] is “Non-Toxic”. Moreover, in data set [3], the outcome was inactive.
Turning to `O=C(CN(Cc1ccc2c(c1)OCO2)C1CCCC1)Nc1cccc2ccccc12`, in the data set with HEK293 [2], the Activity entry was “Non-Toxic”. Moreover, the result in data set [3] was inactive.
In the case of `O=C(O)c1ccccc1-c1ccccc1C(=O)N1CCN(Cc2ccc3c(c2)OCO3)CC1`, the pEC50 on Bile acid receptor was 5.22. The Activity result with HEK293 [1] and in the data set on HEK293 [2] was “Non-Toxic” in each case. The Efficacy in data set [3] worked out at 55.1%.
Consider `Cc1cc(/N=N/Cc2ccccc2)nc(NS(=O)(=O)c2ccccc2Cl)n1`, for which the Activity entry in the data set with HEK293 [2] was “Non-Toxic”. Besides, the result in data set [3] was inactive.
For `COc1ccc(Nc2ccc(NC(=O)c3ccccc3NS(=O)(=O)c3cc(C)ccc3C)cc2)cc1` the same measures were “Non-Toxic” and “inactive”.
The like results for `NC(=O)CSc1ccccc1NCC(=O)Nc1ccc(Cl)cc1Cl` were, in that order, “Non-Toxic” and “inactive”.
In the case of `O=C(Nc1ccccc1)Nc1ccccc1NS(=O)(=O)c1ccccc1`, the Activity result in the data set with HEK293 [2] is “Non-Toxic”. Also, the outcome in data set [3] was inactive.
For `COc1ccc(CN(C)C(=O)c2c[nH]c3ccccc23)cc1F` the same measures were “Non-Toxic” and “inactive”.
Take `Cc1nn(-c2ccccc2)c(N)c1C(O)(CC(=O)C(F)(F)F)C(F)(F)F` (stereo unspecified): in the data set on HEK293 [2], the Activity result is on record as “Non-Toxic”. Moreover, the result in data set [3] was inactive.
